In ChEMBL document CHEMBL1139764, “Design, synthesis, and structure-activity relationship studies of new phenolic DNA gyrase inhibitors” (2007):
Values after ≈ are worked out from the molar mass of the structure shown. Blank lines part the entries; values can stand above or below the molecule they belong to.

Experiments:
[1] = test system: Escherichia coli; assay: Inhibition of Escherichia coli D110 DNA gyrase after 30 mins by supercoiling assay
[2] = test system: Staphylococcus aureus; assay: Antibacterial activity against Staphylococcus aureus ATCC 25923 by twofold agar dilution method; assay type: functional
Method in brief: (§1)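 MIC read as lowest inhibitory level in twofold serial dilutions in Müller–Hinton agar; each spot inoculated with 10^4 CFU.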

[3] = test system: Staphylococcus aureus; assay: Antibacterial activity against novobiocin R144I-resistant Staphylococcus aureus ATCC 25923 by agar dilution method; assay type: functional; method in brief: as §1
[4] = test system: Staphylococcus aureus; assay: Antibacterial activity against Staphylococcus aureus Smith by twofold agar dilution method; assay type: functional; method in brief: as §1
[5] = test system: Staphylococcus aureus; assay: Antibacterial activity against methicillin and quinolones-resistant Staphylococcus aureus Smith QR54 by twofold agar dilution method; assay type: functional; method in brief: as §1
[6] = test system: Staphylococcus aureus; assay: Antibacterial activity against erythromycin, methicillin and trimethoprim-resistant Staphylococcus aureus Smith 744 by twofold agar dilution method; assay type: functional; method in brief: as §1
[7] = test system: Staphylococcus epidermidis; assay: Antibacterial activity against Staphylococcus epidermidis ATCC 14990 by twofold agar dilution method; assay type: functional
Method in brief: (§2)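 Twofold serial dilutions in Müller–Hinton agar with an inoculum of 10^4 CFU per spot. The read-out is the minimal inhibitory concentration (MIC).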

[8] = test system: Streptococcus pyogenes; assay: Antibacterial activity against Streptococcus pyogenes beta-15 by agar dilution method; assay type: functional; method in brief: as §2
[9] = test system: Enterococcus faecium; assay: Antibacterial activity against ampicillin, trimethoprim and vancomycin-resistant Enterococcus faecium vanA E23-8 by twofold agar dilution method; assay type: functional; method in brief: as §1

Activity [1]: 4 µg/mL
Compound: COC(=O)c1c(C)c(OC)cc(O)c1CNc1cc(Cl)cc(Cl)c1

Activity [1]: 8 µg/mL
Compound: Oc1ccc(Cl)cc1CNc1cccc(Cl)c1

Activity [1]: 8 µg/mL
Compound: COc1cc(O)c2c(c1C)C(=O)N(c1cccc(C(=O)O)c1)C2

Activity [1]: 36 µg/mL
Compound: COc1ccc(N2C(=O)c3c(C)c(OC)cc(O)c3C2c2ccc(CC#N)s2)cc1 (stereo not given)

Activity [1]: > 63 µg/mL
Compound: COc1ccc(N2C(=O)c3c(C)c(OC)cc(O)c3C2c2[nH]c3ccccc3c2C)cc1 (stereo not given)

Activity [1]: 2 µg/mL
Compound: COc1cc(O)c2c(c1C)C(=O)N(c1cccc(CC(=O)O)c1)C2

Activity [1]: 4 µg/mL
Compound: COc1ccc(N2C(=O)c3c(C)c(OC)cc(O)c3C2Sc2ncccn2)cc1 (stereo not given)

Activity [1]: 2 µg/mL
Compound: C=CCC1c2c(O)cc(OC)c(C)c2C(=O)N1c1ccc(OC)cc1 (stereo not given)

Activity [1]: > 63 µg/mL
Compound: COc1ccc(N2C(=O)c3c(C)c(OC)cc(O)c3C2CC(C)=O)cc1 (stereo not given)

Compound: COc1cc(O)c2c(c1Br)C(=O)N1c3ccc(C)cc3COC21 (stereo not given)
Activity [1]: 0.25 µg/mL
MIC [2]: 8 µg/mL (≈ 21.3 µM)
MIC [3]: 4 µg/mL (≈ 10.6 µM)
MIC [4]: 8 µg/mL (≈ 21.3 µM)
MIC [5]: 8 µg/mL (≈ 21.3 µM)
MIC [6]: 8 µg/mL (≈ 21.3 µM)
MIC [7]: 2 µg/mL (≈ 5.32 µM)
MIC [8]: 16 µg/mL (≈ 42.5 µM)
MIC [9]: > 32 µg/mL

Activity [1]: 8 µg/mL
Compound: COC(=O)c1c(C)c(OC)cc(O)c1CNc1ccc2ncccc2c1

Activity [1]: 8 µg/mL
Compound: COc1ccc(N2Cc3c(O)cc(OC)c(C)c3C2=O)cc1

Activity [1]: 1 µg/mL
Compound: COc1cc(O)c2c(c1C)C(=O)N(c1ccc(S(N)(=O)=O)cc1)C2

Activity [1]: 16 µg/mL
Compound: Oc1ccc(CNc2ccc(Cl)cc2)c(O)c1

Compound: COc1cc(O)c2c(c1C)C(=O)N1c3cc4c(cc3C(=O)CC21)OCO4 (stereo not given)
Activity [1]: 1 µg/mL
MIC [2]: > 32 µg/mL
MIC [4]: > 32 µg/mL
MIC [7]: 32 µg/mL (≈ 90.6 µM)
MIC [8]: > 32 µg/mL
MIC [9]: > 32 µg/mL

Activity [1]: 2 µg/mL
Compound: COC(=O)c1c(C)c(OC)cc(O)c1CNc1ccc(Cl)c(Cl)c1

Activity [1]: 0.5 µg/mL
Compound: COc1cc(O)c2c(c1C)C(=O)N(c1cnc3ccccc3c1)C2

Compound: COc1cc(O)c2c(c1C)C(=O)N1c3ccc(Cl)cc3[C@@H](O)C[C@H]21
Activity [1]: 1 µg/mL
MIC [2]: 8 µg/mL (≈ 23.1 µM)
MIC [3]: 4 µg/mL (≈ 11.6 µM)
MIC [4]: 4 µg/mL (≈ 11.6 µM)
MIC [5]: 8 µg/mL (≈ 23.1 µM)
MIC [6]: 16 µg/mL (≈ 46.3 µM)
MIC [7]: 8 µg/mL (≈ 23.1 µM)
MIC [8]: 32 µg/mL (≈ 92.5 µM)
MIC [9]: > 32 µg/mL

Activity [1]: 31 µg/mL
Compound: COc1ccc(N2C(=O)c3c(C)c(OC)cc(O)c3C2CC=O)cc1 (stereo not given)

Activity [1]: 16 µg/mL
Compound: CCCCSC1c2c(O)cc(OC)c(C)c2C(=O)N1c1ccc(OC)cc1 (stereo not given)

Activity [1]: 1 µg/mL
Compound: COc1cc(O)c2c(c1C)C(=O)N(c1ccc3[nH]ncc3c1)C2

Compound: COc1cc(O)c2c(c1C)C(=O)N1c3c(C)cccc3COC21 (stereo not given)
Activity [1]: 0.5 µg/mL
MIC [2]: 32 µg/mL (≈ 103 µM)
MIC [3]: 16 µg/mL (≈ 51.4 µM)
MIC [4]: 32 µg/mL (≈ 103 µM)
MIC [5]: 16 µg/mL (≈ 51.4 µM)
MIC [6]: > 32 µg/mL
MIC [7]: 2 µg/mL (≈ 6.42 µM)
MIC [8]: > 32 µg/mL
MIC [9]: > 32 µg/mL

Activity [1]: > 63 µg/mL
Compound: COc1ccc(N2C(=O)c3c(C)c(OC)cc(O)c3C2c2ccco2)cc1 (stereo not given)

Activity [1]: 63 µg/mL
Compound: NS(=O)(=O)c1ccc(NCc2cc(Cl)ccc2O)cc1

Activity [1]: 4 µg/mL
Compound: COc1ccc(N2C(=O)c3c(C)c(OC)cc(O)c3C2Sc2ncc[nH]2)cc1 (stereo not given)

Activity [1]: 4 µg/mL
Compound: COC(=O)c1c(C)c(OC)cc(O)c1CNc1cccc(Cl)c1
